Assay results as given in ChEMBL document CHEMBL1165950, “Design and synthesis of new potent anticancer pyrazoles with high FLT3 kinase inhibitory selectivity” (Bioorg Med Chem, 2010).

Key:
Type in all cases: functional
CCRF-CEM = assay: Cytotoxicity against human CCRF-CEM cells assessed as cell growth at 1 uM after 48 hrs by sulforhodamine B assay; settings: read-out: Activity
Outline: (§1)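 NCI-60 five-dose screen. Cells were grown in RPMI 1640 with 5% FBS and 2 mM L-glutamine, plated at 5000–40,000 cells/well and preincubated for 24 h. Time-zero plates were TCA-fixed. DMSO-solubilized drug was added at five concentrations (10-fold or ½-log serial dilutions) for 48 h at 37 °C, 5% CO2. Cells were TCA-fixed, stained with 0.4% SRB and read at 515 nm. Percent growth used time-zero, control and test absorbances.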

OVCAR-5 = assay: Cytotoxicity against human OVCAR5 cells assessed as cell growth at 10 uM after 48 hrs by sulforhodamine B assay; settings: OVCAR-5, 48 h, read-out: Activity
MDA-MB-435 = assay: Growth inhibition of human MDA-MB-435 cells after 48 hrs by sulforhodamine B assay; settings: MDA-MB-435, 48 h; for CC50: read-out: LC50 (the source's name)
Outline: (§2)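 NCI 60-cell screen, five-dose mode. Cells grown in RPMI 1640 with 5% FBS and 2 mM L-glutamine and plated at 5000-40,000 cells/well according to doubling time. After 24 h preincubation, a Tz plate was TCA-fixed. Five concentrations (10-fold or 1/2 log dilutions) were applied for 48 h at 37 °C. SRB staining read at 515 nm. IC50 taken from [(Ti-Tz)/(C-Tz)]×100 = 50.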

SK-MEL-2 = assay: Cytotoxicity against human SK-MEL-2 cells assessed as cell growth at 0.01 uM after 48 hrs by sulforhodamine B assay; settings: SK-MEL-2, 48 h, read-out: Activity
UO-31 = assay: Cytotoxicity against human UO31 cells assessed as cell growth at 10 uM; settings: read-out: Activity
Outline: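 NCI-60 screen: cells grown in RPMI 1640 with 5% FBS and 2 mM L-glutamine, plated at 5000–40,000 cells/well according to doubling time, and preincubated 24 h at 37 °C, 5% CO2. The single 10 µM dose (DMSO stock) was added, then incubated 48 h. Cells were TCA-fixed and stained with 0.4% SRB, read at 515 nm, and growth % calculated against time-zero and control plates.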

SW-620 = assay: Cytotoxicity against human SW620 cells assessed as cell growth at 1 uM after 48 hrs by sulforhodamine B assay; settings: SW-620, 48 h, read-out: Activity
SF-268 = assay: Cytotoxicity against human SF268 cells assessed as cell growth at 10 uM after 48 hrs by sulforhodamine B assay; settings: SF-268, 48 h, read-out: Activity
UACC-257 = assay: Cytotoxicity against human UACC257 cells assessed as cell growth at 0.001 uM after 48 hrs by sulforhodamine B assay; settings: UACC-257, 48 h, read-out: Activity
SN12C = assay: Growth inhibition of human SN12C cells after 48 hrs by sulforhodamine B assay; outline: as §2
786-0 [1] = assay: Cytotoxicity against human 786-0 cells assessed as cell growth at 0.01 uM after 48 hrs by sulforhodamine B assay; settings: 786-0, 48 h, read-out: Activity; outline: as §1
KM12 = assay: Cytotoxicity against human KM12 cells assessed as cell growth at 10 uM after 48 hrs by sulforhodamine B assay; settings: KM12, 48 h, read-out: Activity
ACHN [2] = assay: Cytotoxicity against human ACHN cells assessed as cell growth at 0.001 uM after 48 hrs by sulforhodamine B assay; settings: read-out: Activity; outline: as §1
TK-10 = assay: Cytotoxicity against human TK10 cells assessed as cell growth at 10 uM after 48 hrs by sulforhodamine B assay; settings: TK-10, 48 h, read-out: Activity
SK-MEL-5 = assay: Cytotoxicity against human SK-MEL-5 cells assessed as cell growth at 10 uM after 48 hrs by sulforhodamine B assay; settings: SK-MEL-5, 48 h, read-out: Activity
SNB-19 [3] = assay: Cytotoxicity against human SNB19 cells assessed as cell growth at 100 nM after 48 hrs by sulforhodamine B assay; settings: SNB-19, 48 h, read-out: Activity
MOLT-4 = assay: Cytotoxicity against human MOLT4 cells assessed as cell growth at 0.001 uM after 48 hrs by sulforhodamine B assay; settings: MOLT-4, 48 h, read-out: Activity
ACHN [4] = assay: Growth inhibition of human ACHN cells after 48 hrs by sulforhodamine B assay
Outline: (§3)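 NCI five-dose SRB assay in RPMI 1640 with 5% FBS and 2 mM L-glutamine. Cells were preincubated 24 h, then exposed 48 h at 37 °C to five concentrations (10-fold or half-log serial dilutions from DMSO stocks). TCA fixation, SRB staining, and absorbance at 515 nm followed. IC50 was taken where [(Ti−Tz)/(C−Tz)]×100 = 50, with Tz as time-zero cell density.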

786-0 [5] = assay: Growth inhibition of human 786-0 cells after 48 hrs by sulforhodamine B assay; settings: 786-0, 48 h; for CC50: read-out: LC50 (the source's name); outline: as §3
IGROV-1 [6] = assay: Cytotoxicity against human IGROV1 cells assessed as cell growth at 1 uM after 48 hrs by sulforhodamine B assay; settings: IGROV-1, 48 h, read-out: Activity
EKVX = assay: Cytotoxicity against human EKVX cells assessed as cell growth at 0.01 uM after 48 hrs by sulforhodamine B assay; settings: read-out: Activity
PC-3 = assay: Growth inhibition of human PC3 cells after 48 hrs by sulforhodamine B assay; settings: PC-3, 48 h; outline: as §2
SNB-19 [7] = assay: Cytotoxicity against human SNB19 cells assessed as cell growth at 0.01 uM after 48 hrs by sulforhodamine B assay; settings: SNB-19, 48 h, read-out: Activity
MDA-MB-231 = assay: Cytotoxicity against human MDA-MB-231 cells assessed as cell growth at 1 uM after 48 hrs by sulforhodamine B assay; settings: MDA-MB-231, 48 h, read-out: Activity
U-251 = assay: Cytotoxicity against human U251 cells assessed as cell growth at 100 nM after 48 hrs by sulforhodamine B assay; settings: U-251, 48 h, read-out: Activity
MDA-MB-468 = assay: Cytotoxicity against human MDA-MB-468 cells assessed as cell growth at 1 uM after 48 hrs by sulforhodamine B assay; settings: MDA-MB-468, 48 h, read-out: Activity
NCI/ADR-RES = assay: Cytotoxicity against human NCI/ADR-RES cells assessed as cell growth at 1 uM after 48 hrs by sulforhodamine B assay; settings: read-out: Activity
OVCAR-8 = assay: Cytotoxicity against human OVCAR8 cells assessed as cell growth at 1 uM after 48 hrs by sulforhodamine B assay; settings: OVCAR-8, 48 h, read-out: Activity
IGROV-1 [8] = assay: Cytotoxicity against human IGROV1 cells assessed as cell growth at 100 nM after 48 hrs by sulforhodamine B assay; settings: IGROV-1, 48 h, read-out: Activity

| SMILES | growth at 1 µM (CCRF-CEM) [%] | growth at 10 µM (OVCAR-5) [%] | GI50 (MDA-MB-435) [µM] | TGI (MDA-MB-435) [µM] | CC50 (MDA-MB-435) [µM] | growth at 0.01 µM (SK-MEL-2) [%] | growth at 10 µM (UO-31) [%] | growth at 1 µM (SW-620) [%] | growth at 10 µM (SF-268) [%] | growth at 0.001 µM (UACC-257) [%] | GI50 (SN12C) [µM] | LC50 (SN12C) [µM] | TGI (SN12C) [µM] | growth at 0.01 µM (786-0 [1]) [%] | growth at 10 µM (KM12) [%] | growth at 0.001 µM (ACHN [2]) [%] | growth at 10 µM (TK-10) [%] | growth at 10 µM (SK-MEL-5) [%] | growth at 0.1 µM (SNB-19 [3]) [%] | growth at 0.001 µM (MOLT-4) [%] | other results |
| --- | --- | --- | --- | --- | --- | --- | --- | --- | --- | --- | --- | --- | --- | --- | --- | --- | --- | --- | --- | --- | --- |
| Cc1cc(O)cc(-c2nn(CC#N)cc2-c2ccnc(-c3ccc(N(C)C)cc3)c2)c1 | 13 | -18 | 1.01 | 3.21 | > 100 | 108 | 52.4 | 10 | -58 | 96 | 4.28 | > 100 | 30 | 88 | -97 | 94 | -14 | -93 | 93 | 100 | GI50 (ACHN [4]): 3.73 µM; LC50 (concentration giving 50% net cell kill) (ACHN [4]): > 100 µM; TGI (ACHN [4]): 23.7 µM; GI50 (786-0 [5]): 3.41 µM; TGI (786-0 [5]): 16.6 µM; CC50 (786-0 [5]): > 100 µM; growth at 1 µM (IGROV-1 [6]): 24%; growth at 0.01 µM (EKVX): 86%; GI50 (PC-3): 3.77 µM; LC50 (concentration giving 50% net cell kill) (PC-3): > 100 µM; TGI (PC-3): 47.2 µM; growth at 0.01 µM (SNB-19 [7]): 95%; growth at 1 µM (MDA-MB-231): 11%; growth at 0.1 µM (U-251): 91%; growth at 1 µM (MDA-MB-468): -50%; growth at 1 µM (NCI/ADR-RES): -10%; growth at 1 µM (OVCAR-8): 27%; growth at 0.1 µM (IGROV-1 [8]): 87% |
| Cc1cc(O)cc(-c2nn(CC#N)cc2-c2ccnc(-c3ccc(Oc4ccccc4)cc3)c2)c1 | 6 | -89 | 2.32 | 6.84 | 60.6 | 99 | 46.9 | -52 | -95 | 95 | 1.8 | 9.01 | 4.02 | 95 | -100 | 98 | -89 | -100 | 94 | 99 | GI50 (ACHN [4]): 2.84 µM; LC50 (concentration giving 50% net cell kill) (ACHN [4]): 33.8 µM; TGI (ACHN [4]): 9.14 µM; GI50 (786-0 [5]): 2.14 µM; TGI (786-0 [5]): 5.38 µM; CC50 (786-0 [5]): 18.9 µM; growth at 1 µM (IGROV-1 [6]): -64%; growth at 0.01 µM (EKVX): 94%; GI50 (PC-3): 2.15 µM; LC50 (concentration giving 50% net cell kill) (PC-3): 62 µM; TGI (PC-3): 7.37 µM; growth at 0.01 µM (SNB-19 [7]): 100%; growth at 1 µM (MDA-MB-231): -13%; growth at 0.1 µM (U-251): 88%; growth at 1 µM (MDA-MB-468): -62%; growth at 1 µM (NCI/ADR-RES): -50%; growth at 1 µM (OVCAR-8): -30%; growth at 0.1 µM (IGROV-1 [8]): 86% |
| COc1cc(C)cc(-c2nn(CC#N)cc2-c2ccnc(-c3ccc(N(C)C)cc3)c2)c1 | 16 | 15 | 0.235 | 0.613 | > 100 | 116 | 37.9 | 19 | -32 | 90 | 0.73 | > 100 | 33.1 | 96 | -70 | 95 | -3 | -66 | 35 | 102 | GI50 (ACHN [4]): 0.499 µM; LC50 (concentration giving 50% net cell kill) (ACHN [4]): > 100 µM; TGI (ACHN [4]): 12.4 µM; GI50 (786-0 [5]): 0.42 µM; TGI (786-0 [5]): 5.43 µM; CC50 (786-0 [5]): > 100 µM; growth at 1 µM (IGROV-1 [6]): 5%; growth at 0.01 µM (EKVX): 89%; GI50 (PC-3): 0.363 µM; LC50 (concentration giving 50% net cell kill) (PC-3): > 100 µM; TGI (PC-3): > 100 µM; growth at 0.01 µM (SNB-19 [7]): 97%; growth at 1 µM (MDA-MB-231): -15%; growth at 0.1 µM (U-251): 16%; growth at 1 µM (MDA-MB-468): -55%; growth at 1 µM (NCI/ADR-RES): -5%; growth at 1 µM (OVCAR-8): 14%; growth at 0.1 µM (IGROV-1 [8]): 16% |
